# Screening data as filed in PubChem.
# In the library only some 2.7% were active in any assay of this set; here they are far more common.
# DENV2 CPE rescue – protects cells from dengue virus 2 cytopathic effect. 1.7% of 350,000 active. CPE inhibition, % at 9.99 µM. DENV2-infected cells, cytopathic effect rescue, plate reader; in the data active means CPE inhibition above about 20%, passing the limit was not always enough; inconclusive means no clear call, values can overlap the other calls; tested in BHK-21 cells
# S100A4 inh HTS – inhibitors of human S100A4 binding to myosin IIA peptide; P26447; 0.14% of 360,000 active; inhibition, % at 10.7 µM; AID 652163; S100A4/TAMRA-MyoIIA peptide fluorescence polarization;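 active means mean inhibition of at least 70% across replicates, with every replicate also reaching that level; inconclusive means mean inhibition reaches 70% but some replicates fall short; inactive means mean inhibition below 70%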
# Target sequence (P26447 whole entry, looked up): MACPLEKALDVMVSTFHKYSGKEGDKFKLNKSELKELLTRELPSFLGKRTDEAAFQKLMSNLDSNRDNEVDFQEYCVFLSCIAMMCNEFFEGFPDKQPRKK
#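 incubation = readout 5 min after mixing, signal stable up to 60 min | system = S100A4 monomer protein | buffer or medium = HEPES pH 7.2 with CaCl2, KCl, NaCl, DTT, Triton | benchmarks = neutral control DMSO, positive control TFP | also added = fluorescent myosin IIA peptide, 5 nM | compound dosing = one concentration per compound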
# SIRT5 block – sirtuin-5 (human) deacylase inhibition; Q9NXA8; Purified SirT5, succinyl-peptide AMC, trypsin-coupled fluorescence; inhibition, % at 15 µM; 1.1% of 330,000 active; AID 652115; in the data active means inhibition above about 15%; inconclusive means no clear call, values can overlap the other calls
# Target sequence (Q9NXA8 whole entry, looked up): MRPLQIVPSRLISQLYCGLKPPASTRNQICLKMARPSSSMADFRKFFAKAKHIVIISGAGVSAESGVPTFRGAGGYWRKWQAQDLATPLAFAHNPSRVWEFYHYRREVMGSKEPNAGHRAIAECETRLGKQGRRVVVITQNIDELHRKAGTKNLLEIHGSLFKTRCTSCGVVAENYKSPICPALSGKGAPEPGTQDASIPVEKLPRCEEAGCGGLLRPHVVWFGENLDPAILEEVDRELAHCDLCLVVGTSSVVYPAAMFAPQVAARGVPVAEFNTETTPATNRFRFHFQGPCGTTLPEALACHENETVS
# MLL AF4-AF9 inh – inhibitors of human MLL-AF4/AF9 interaction; P42568; inhibition, % at 10 µM; AlphaScreen, biotin-AF4 peptide binding to FLAG-AF9; 0.47% of 350,000 active;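 active means every replicate reaching a set inhibition limit, whatever the replicate mean, cut at about 25% in these data; inconclusive means mean inhibition reaches that limit but some replicates miss it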
# CaV13 FRET inh – Disruptors of the CACNA1D IQ motif to Ca2+-dependent inactivation inhibitor domain association, primary screening, Förster resonance energy transfer in intact living …. HEK cells, CFP/YFP FRET ICDI-IQ, plate reader, 10 min; percent FRET-ratio fall versus neutral wells. inhibition, % at 12.3 µM. 0.098% of 340,000 active;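 active means mean replicate inhibition of at least 30% and at least 1% of replicates passing that level; inconclusive means only one of the two criteria is met; inactive means neither criterion is met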
# Alpha interfer – interferes with the AlphaScreen assay signal | shares compounds with MLL AF4-AF9 inh | AlphaScreen interference counter-screen, signal luminescence | AC50, µM (titrated, usually from 12 µM) | 45% of 530 active | AID 720494; cut-off not given, nearly all actives have AC50 up to about 14 µM
# Hits are given with their value; - = inactive; ? = inconclusive; . = no result given.
SMILES,DENV2 CPE rescue,S100A4 inh HTS,SIRT5 block,MLL AF4-AF9 inh,CaV13 FRET inh,Alpha interfer
C[C@H]1CCCCO[C@H](CN(C)CC2CCCCC2)[C@@H](C)CN([C@@H](C)CO)C(=O)c2cc(NC(=O)c3ccccc3)ccc2O1,-,-,-,-,.,.
CNC[C@H]1Oc2c(NC(=O)c3ccc(-c4nccs4)cc3)cccc2C(=O)N([C@H](C)CO)C[C@H]1C,41,-,28,-,.,.
C[C@H](CO)N1C[C@H](C)[C@H](CN(C)CC2CCCCC2)OCCCC[C@H](C)Oc2ccc(NC(=O)C3CCCCC3)cc2C1=O,23.4,-,-,-,.,.
C[C@@H]1CN([C@H](C)CO)C(=O)c2cc(NC(=O)c3ccccc3)ccc2O[C@@H](C)CCCCO[C@@H]1CN(C)C(=O)CCCN(C)C,-,-,-,-,.,.
Fc1ccc(-[n+]2nc(Nc3ccccc3)sc2-c2c(Cl)cccc2Cl)cc1,-,-,.,33.8,-,-
COc1ccc(N2CCN(CCCNC(=O)CCC(=O)N3CCOc4ccc(Cl)cc43)CC2)cc1,-,-,-,38.4,-,12µM
COc1ccc(S(=O)(=O)N(C)C[C@@H]2OCCCC[C@H](C)Oc3ccc(NS(=O)(=O)c4c(C)noc4C)cc3C(=O)N([C@H](C)CO)C[C@H]2C)cc1,96,-,-,-,.,.
Cn1c(CCNC(=O)c2ccco2)nc2cc(NC(=O)c3ccco3)ccc21,.,.,.,.,-,.
C[C@H]1CN([C@@H](C)CO)C(=O)CCCn2cc(nn2)CO[C@@H]1CN(C)C(=O)Nc1cccc2ccccc12,-,-,-,-,-,.
COCC(=O)N1CC2(CCN(Cc3ccccc3Cl)CC2)c2c([nH]c3cc(OC)ccc23)[C@@H]1CO,-,-,-,-,.,.
C[C@H](CO)N1C[C@H](C)[C@@H](CN(C)Cc2ccc3c(c2)OCO3)OCCCC[C@H](C)Oc2ccc(NS(=O)(=O)c3ccccc3)cc2C1=O,-,-,-,-,.,.
C#CCn1c(=NC(=O)c2ccco2)sc2cccc(Cl)c21,-,-,-,31,-,.
C/C(=N\Nc1nc2ccccc2[nH]1)c1ccc2c(c1)OCO2,-,-,-,33.1,-,-
CC(=NNC(=S)N1CCN(C2CCCCCC2)CC1)c1ccccn1,-,-,-,45.6,-,1.18µM
Cc1cc(C)c2sc(N(CCCN(C)C)C(=O)c3ccc(S(=O)(=O)N4CCCc5ccccc54)cc3)nc2c1,-,-,-,56.0,-,-
CN(C)c1cc2c3ccccc3n(C)c2cc1N,-,-,.,27.7,-,-
COc1ccc([C@H]2C[C@H](O)[C@@H](n3cc(COC(=O)c4ccccc4)nn3)CN2Cc2cccs2)cc1,-,-,-,-,-,.
CC(=O)N1CCN(c2ccc(NCc3ccc4c(c3)OCO4)cc2)CC1,.,.,.,.,-,.
CN(C)CCOC(=O)CC12CC3CC(C1)CC(CC(=O)OCCN(C)C)(C3)C2,?,-,-,-,-,.
Cc1nn(C)cc1CN(C)C(=O)c1ccc(OC2CCN(Cc3ccccn3)CC2)cc1,-,-,-,-,-,.
O=C1NC[C@H](CCCCN2CCN(CCC3CCCCC3)C(=O)C2=O)N(CCC2CCCCC2)C1=O,-,-,-,-,-,.
S=C(c1ccc(-c2cccc(Cl)c2)o1)N1CCOCC1,-,-,-,29.5,-,-
CC(=O)N1[C@H](CO)[C@H](c2ccc(-c3ccncc3)cc2)[C@@H]1CNC(=O)CC1CC1,-,-,22,-,.,.
O=C(C[C@@H]1C[C@@H]2c3cc(NC(=O)c4cccnc4)ccc3O[C@@H]2[C@@H](CO)O1)NCc1cccc(F)c1,-,-,-,-,.,.
COc1ccc(S(=O)(=O)/N=C2\C=C(Nc3ccc(O)cc3)C(=O)c3ccccc32)cc1,-,-,-,40.6,-,2.69µM
SMILES,DENV2 CPE rescue,S100A4 inh HTS,SIRT5 block,MLL AF4-AF9 inh,CaV13 FRET inh,Alpha interfer
COc1ccc2ccccc2c1-c1sc(Nc2ccccc2)n[n+]1-c1ccc(F)cc1,51.5,-,.,43.1,-,-
CC(=O)Nc1ccc2c(c1)C(=O)N(C)[C@@H]1CC[C@@H](CC(=O)Nc3cn(C)nc3C)O[C@@H]1CO2,-,-,-,-,.,.
Cc1ccc(S(=O)(=O)N(C)C[C@H]2Oc3c(NS(C)(=O)=O)cccc3C(=O)N([C@H](C)CO)C[C@@H]2C)cc1,-,-,-,-,.,.
Cc1ccc(C)c(S(=O)(=O)N2CCN(Cc3ccc(O)c4ncccc34)CC2)c1,.,-,-,82.0,-,-
CC(C)OCCCn1c(SCC(=O)N2CCCC2=O)nc2ccccc2c1=O,-,-,-,-,-,.
O=C(C1CCC1)N1CC2(C1)[C@H](c1ccccc1)[C@H](CO)N2CC1CCCC1,-,-,-,-,.,.
NC(=O)NC(=O)CN1C(=O)NC(c2ccccc2)(c2ccccc2)C1=O,-,-,-,-,-,.
COc1ccc(S(=O)(=O)N(C)C[C@@H]2Oc3c(NC(=O)c4cc(C)nn4C)cccc3C(=O)N([C@@H](C)CO)C[C@@H]2C)cc1,-,-,-,-,.,.
O=C(NC1CCC1)[C@@H]1[C@@H](CO)[C@@H]2Cn3c(cccc3=O)[C@H]1N2CC1CCCC1,?,-,-,-,.,.
CN(C)C(CNC(C(=O)Nc1ccc([N+](=O)[O-])cc1Br)c1ccccc1)c1ccccc1 (configuration not stated),-,-,-,34.9,-,-
COc1ccc(S(=O)(=O)N(C)C[C@H]2OCCCC[C@H](C)Oc3ccc(NC(=O)c4ccccc4)cc3C(=O)N([C@@H](C)CO)C[C@H]2C)cc1,-,-,-,-,.,.
CCCC#Cc1ccc2c(c1)O[C@H](CN(C)Cc1ccccn1)[C@H](C)CN([C@H](C)CO)S2(=O)=O,-,-,-,-,.,.
CCCNC(=O)N(C)C[C@H]1Oc2ncc(C#Cc3ccncc3)cc2C(=O)N([C@@H](C)CO)C[C@H]1C,-,-,-,-,.,.
O=C1c2c(O)ccc(O)c2C(=O)c2c(NCCNCCO)ccc(NCCNCCO)c21,-,-,-,96.6,-,0.355µM
CCCN1[C@@H]2c3cccc(=O)n3C[C@H]1[C@H](CO)[C@H]2C(=O)Nc1ccccc1,-,-,-,-,.,.
Nc1[nH]n(-c2ccccc2)c(=O)c1N=Nc1ccc2c(c1)OCCO2,-,-,-,39.3,-,-
COc1ccc(C)cc1Nc1n[n+](-c2ccccc2)c(-c2c(Cl)cccc2Cl)s1,-,-,.,45.2,-,-
Cn1ccc2c(/C=C/c3ccc(F)cc3)cc3c(c21)C1CCC3C1 (configuration not stated),?,-,-,43.7,.,-
COc1cccc(/C=C2\SC(=S)N(CC3CCCO3)C2=O)c1 (configuration not stated),-,-,-,32,-,.
c1cc2c3c(cccc3c1)NC(c1ccc3c(c1)OCO3)N2,-,-,-,33.8,-,-
Cc1c(C(=O)NCC(c2ccco2)N(C)C)oc2c(Cl)cccc12 (configuration not stated),-,-,-,?,-,-
COc1cccc(OCC(O)CN2CCC(CN3C(=O)c4cccc5cccc(c45)C3=O)CC2)c1 (configuration not stated),.,-,-,33.8,-,-
